Data as given in ChEMBL document CHEMBL1142266, “Structure-based virtual screening for the discovery of natural inhibitors for human rhinovirus coat protein” (J Med Chem, 2008).
Converted amounts (≈) assume the structure as drawn. The source made the active and inactive calls. The rule behind the calls is not given here.

Columns and labels:
[1] = Cytotoxicity against human HeLa cells after 72 hrs; type: cell-based
[2] = Selectivity index, ratio of CC50 for HeLa cells to IC50 for HRV2 in HeLa cells; type: functional, Homo sapiens
[3] = system: rhinovirus A2; test: Antiviral activity against HRV2 in HeLa cells; type: functional, organism-based; conditions: Rhinovirus A
Method in brief: (§1)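 Cytopathic-effect inhibition assays in HeLa cells infected with pleconaril-sensitive HRV-1A, -2, -14 or -16. Dose-dependent inhibition of virus-induced CPE was measured, and the 50% inhibitory concentration (IC50) was derived.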

[4] = system: Human rhinovirus 1A; test: Antiviral activity against HRV1A in HeLa cells; type: functional, organism-based; method in brief: as §1
[5] = system: rhinovirus B14; test: Antiviral activity against HRV14 in HeLa cells; type: functional, organism-based; method in brief: as §1
[6] = system: rhinovirus A16; test: Antiviral activity against HRV16 in HeLa cells; type: functional, organism-based; method in brief: as §1
[7] = system: rhinovirus A2; test: Inactivation of HRV2 assessed as reduction in plaque at 2.5 ug/ml after 1 hr; type: functional, organism-based
Method in brief: (§2)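 Direct-inactivation test using a modified plaque-reduction format. HRV-2 was incubated with or without compound at 37 °C for 1 h, and the suspensions were then diluted 100-fold. Residual virus titer was determined by plaque assay on HeLa cells, with pleconaril run as positive control.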

[8] = system: rhinovirus A2; test: Inhibition of HRV2 absorption on HeLa cells assessed as reduction in plaques at 2.5 ug/ml after 2 hrs; type: functional; conditions: Rhinovirus A
[9] = system: rhinovirus A2; test: Inactivation of HRV2 assessed as reduction in plaque at 0.25 ug/ml after 1 hr; type: functional; set-up: scale not given: the % may be the effect or the level left; method in brief: as §2
[10] = system: rhinovirus A2; test: Inhibition of HRV2 absorption on HeLa cells assessed as reduction in plaques at 0.25 ug/ml after 2 hrs; type: functional; conditions: Rhinovirus A
[11] = system: rhinovirus A2; test: Inhibition of HRV2 replication cycle progression; type: functional, organism-based; conditions: Rhinovirus A
[12] = system: rhinovirus A16; test: Inhibition of HRV16 replication cycle progression; type: functional, organism-based; conditions: Rhinovirus A
[13] = Selectivity for HRV2 over HRV16; type: functional

Compound | CC50 at 72 h [1] [µg/mL] | Ratio CC50/IC50 [2] | IC50 [3] [µg/mL] | Activity [4] | Activity [5] | Activity [6] | Activity [7] | inhibition at 2.5 µg/mL [8] [%] | Activity [9] [%] | inhibition at 0.25 µg/mL [10] [%] | EC50 [11] [nM] | EC50 [12] [nM] | Selectivity ratio [13] | IC50 [4] [µg/mL] | IC50 ([5]; Rhinovirus B) [µg/mL] | IC50 ([6]; Rhinovirus A) [µg/mL]
C=C1CC[C@@H](O)C(C)(C)C1CC/C(C)=C/COc1ccc2ccc(=O)oc2c1 (some centres not stated) [FARNESIFEROL B] | 8.2 (≈ 21.4 µM) | 8.2 | 1 (≈ 2.61 µM) | inactive | inactive | inactive |  |  |  |  |  |  |  |  |  | 
C/C(=C\COc1ccc2ccc(=O)oc2c1)CCC1C(C)(C)[C@H]2CC[C@]1(C)O2 (some centres not stated) [FARNESIFEROL] | 7.7 (≈ 20.1 µM) | 8.02 | 0.96 (≈ 2.51 µM) | inactive | inactive | inactive | inactive | 35.2 |  |  |  |  |  |  |  | 
Cc1cc(CCCOc2c(C)cc(-c3noc(C(F)(F)F)n3)cc2C)on1 [PLECONARIL] | 12.6 (≈ 33 µM) | 1260 | 0.01 (≈ 0.0262 µM) |  |  |  |  |  | 84.3 | 100 | 40 | 570 | 10 | 0.02 (≈ 0.0524 µM) | 0.02 (≈ 0.0524 µM) | 0.02 (≈ 0.0524 µM)
C[C@H]1CC=C2[C@H](CC[C@H](O)C2(C)C)[C@@]1(C)COc1ccc2ccc(=O)oc2c1 [MICROLOBIDENE] | 10 (≈ 26.1 µM) | <1 | > 10 | inactive | inactive | inactive |  |  |  |  |  |  |  |  |  | 
CC(=O)O[C@H]1CC[C@]2(C)[C@H](CC[C@@](C)(O)[C@@H]2COc2ccc3ccc(=O)oc3c2)C1(C)C [KELLARIN] | 15.5 (≈ 35 µM) | <1 | > 15.5 | inactive | inactive | inactive |  |  |  |  |  |  |  |  |  | 
